From ChEMBL document CHEMBL1159047, “Synthesis and biological evaluation of antitumour-active betulin derivatives” (Bioorg Med Chem, 2010)
pIC50: −log10 of the molar value. Activity calls are given as the source filed them. No cut-off for these calls is given here.

Key:
[1] = Cytotoxicity against human 518A2 cells after 96 hrs by SRB assay; type: functional, cell-based; settings: 518A2, 96 h
Procedure, shortened: (§1)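 Monolayer cells grown in RPMI 1640 with 10% heat-inactivated FBS and penicillin/streptomycin at 37 °C, 5% CO2. Cells were seeded and, after 24 h, exposed to serial dilutions (0–30 µM; DMSO or DMF ≤0.5% final) for 96 h. They were then fixed with 10% TCA at 4 °C, stained with 0.4% SRB and dissolved in 10 mM Tris, with absorbance read at 570 nm. IC50 comes from semi-log dose–response curves of survival versus untreated controls, from ≥3 independent experiments.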

[2] = test system: A-431; assay: Cytotoxicity against human A431 cells after 96 hrs by SRB assay; type: functional, cell-based; settings: A-431, 96 h; procedure, shortened: as §1
[3] = Cytotoxicity against human A253 cells after 96 hrs by SRB assay; type: functional, cell-based; settings: A253, 96 h; procedure, shortened: as §1
[4] = test system: FaDu; assay: Cytotoxicity against human FADU cells after 96 hrs by SRB assay; type: functional, cell-based; procedure, shortened: as §1
[5] = test system: A549; assay: Cytotoxicity against human A549 cells after 96 hrs by SRB assay; type: functional, cell-based; settings: A549, 96 h; procedure, shortened: as §1
[6] = test system: A2780; assay: Cytotoxicity against human A2780 cells after 96 hrs by SRB assay; type: functional, cell-based; settings: A2780, 96 h; procedure, shortened: as §1
[7] = test system: DLD-1; assay: Cytotoxicity against human DLD1 cells after 96 hrs by SRB assay; type: functional, cell-based; settings: DLD-1, 96 h; procedure, shortened: as §1
[8] = test system: HCT-8; assay: Cytotoxicity against human HCT8 cells after 96 hrs by SRB assay; type: functional, cell-based; settings: HCT-8, 96 h; procedure, shortened: as §1
[9] = test system: HCT-116; assay: Cytotoxicity against human HCT116 cells after 96 hrs by SRB assay; type: functional, cell-based; settings: HCT-116, 96 h; procedure, shortened: as §1
[10] = test system: HT-29; assay: Cytotoxicity against human HT-29 cells after 96 hrs by SRB assay; type: functional, cell-based; settings: HT-29, 96 h; procedure, shortened: as §1
[11] = test system: SW480; assay: Cytotoxicity against human SW480 cells after 96 hrs by SRB assay; type: functional, cell-based; settings: SW480, 96 h; procedure, shortened: as §1
[12] = test system: 8505C; assay: Cytotoxicity against human 8505C cells after 96 hrs by SRB assay; type: functional, cell-based; procedure, shortened: as §1
[13] = test system: SW-1736; assay: Cytotoxicity against human SW1736 cells after 96 hrs by SRB assay; type: functional, cell-based; settings: SW-1736, 96 h; procedure, shortened: as §1
[14] = test system: MCF7; assay: Cytotoxicity against human MCF7 cells after 96 hrs by SRB assay; type: functional, cell-based; settings: MCF7, 96 h; procedure, shortened: as §1
[15] = Cytotoxicity against human Liposarcoma cells after 96 hrs by SRB assay; type: functional, cell-based; procedure, shortened: as §1
[16] = test system: 518A2; assay: Growth inhibition of human 518A2 cells at 30 uM after 96 hrs by SRB assay; type: functional, cell-based
Procedure, shortened: (§2)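 Same SRB set-up: RPMI 1640 with 10% FBS at 37 °C, 5% CO2, and a 96 h exposure starting 24 h after seeding (DMSO or DMF ≤0.5% final). Percent viable cells relative to untreated controls is read at 30 µM, the top concentration of the 0–30 µM dilution series. Cells were fixed with TCA, stained with SRB and read at 570 nm; ≥3 independent experiments.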

[17] = test system: DLD-1; assay: Growth inhibition of human DLD1 cells at 30 uM after 96 hrs by SRB assay; type: functional, cell-based; procedure, shortened: as §2
[18] = test system: 8505C; assay: Growth inhibition of human 8505C cells at 30 uM after 96 hrs by SRB assay; type: functional, cell-based; procedure, shortened: as §2
[19] = organism: Homo sapiens; assay: Growth inhibition of human Liposarcoma cells at 30 uM after 96 hrs by SRB assay; type: functional; procedure, shortened: as §2
[20] = test system: FaDu; assay: Growth inhibition of human FADU cells at 30 uM after 96 hrs by SRB assay; type: functional, cell-based; procedure, shortened: as §2
[21] = test system: A549; assay: Growth inhibition of human A549 cells at 30 uM after 96 hrs by SRB assay; type: functional, cell-based; procedure, shortened: as §2
[22] = test system: A2780; assay: Growth inhibition of human A2780 cells at 30 uM after 96 hrs by SRB assay; type: functional, cell-based; procedure, shortened: as §2
[23] = test system: SW-1736; assay: Growth inhibition of human SW1736 cells at 30 uM after 96 hrs by SRB assay; type: functional, cell-based; procedure, shortened: as §2
[24] = test system: HT-29; assay: Growth inhibition of human HT-29 cells at 30 uM after 96 hrs by SRB assay; type: functional, cell-based; procedure, shortened: as §2
[25] = test system: SW480; assay: Growth inhibition of human SW480 cells at 30 uM after 96 hrs by SRB assay; type: functional, cell-based; procedure, shortened: as §2

Structure (SMILES)	pIC50 [1]	pIC50 [2]	pIC50 [3]	pIC50 [4]	pIC50 [5]	pIC50 [6]	pIC50 [7]	pIC50 [8]	pIC50 [9]	pIC50 [10]	pIC50 [11]	pIC50 [12]	pIC50 [13]	pIC50 [14]	pIC50 [15]	further results
C=C(C)[C@@H]1CC[C@]2(C(=O)CC(=O)OCC)CC[C@]3(C)[C@H](CC[C@@H]4[C@@]5(C)CC[C@H](OC)C(C)(C)[C@@H]5CC[C@]43C)[C@@H]12	5.20	5.41	5.13	5.19	5.28	5.37	5.10	5.39	5.44	5.39	5.23	5.10	5.14	5.33	5.19	
C=C(C)[C@@H]1CC[C@]2([C@H](O)CC(=O)CC(=O)OCC)CC[C@]3(C)[C@H](CC[C@@H]4[C@@]5(C)CC[C@H](OC(C)=O)C(C)(C)[C@@H]5CC[C@]43C)[C@@H]12	4.94	4.79	5.00	4.98	4.77	5.04	5.03	4.95	4.89	4.73	4.89	5.02	4.97	4.86	5.05	
C=C(C)[C@@H]1CC[C@]2(C(=O)O)CC[C@]3(C)[C@H](CC[C@@H]4[C@@]5(C)CC[C@H](O)C(C)(C)[C@@H]5CC[C@]43C)[C@@H]12 [BETULINIC ACID]															5.01	
C=C(C)[C@@H]1CC[C@]2([C@@H]3O[C@H]3C(=O)N(CC)CC)CC[C@]3(C)[C@H](CC[C@@H]4[C@@]5(C)CC[C@H](OC(C)=O)C(C)(C)[C@@H]5CC[C@]43C)[C@@H]12	5.15	5.37	5.46	5.23	5.25	5.33	5.10	5.57	5.64	5.02	5.22	5.08	5.57	5.34	5.11	
C=C(C)[C@@H]1CC[C@]2(C(=O)[C@H]3CCOC3=O)CC[C@]3(C)[C@H](CC[C@@H]4[C@@]5(C)CC[C@H](OC(C)=O)C(C)(C)[C@@H]5CC[C@]43C)[C@@H]12 (mixture of isomers)	5.02	5.14	5.15	5.24	5.26	5.19	5.02	5.11	5.21	4.83	5.02	5.04	5.21	5.11	5.00	
C=C(C)[C@@H]1CC[C@]2(C(=O)CC(=O)OCC)CC[C@]3(C)[C@H](CC[C@@H]4[C@@]5(C)CC[C@H](OC(C)=O)C(C)(C)[C@@H]5CC[C@]43C)[C@@H]12	5.60	5.59	5.66	5.52	5.66	5.74	5.41	5.52	5.62	4.92	5.66	5.64	5.64	5.17	5.66	
CCOC(=O)C[C@H]1O[C@@H]2[C@@H]3[C@H]4CC[C@@H]5[C@@]6(C)CC[C@H](OC(C)=O)C(C)(C)[C@@H]6CC[C@@]5(C)[C@]4(C)CC[C@@]31CCC2(C)C		4.65	4.60	4.61	4.66	4.92		4.92	5.03	4.78	4.76		4.59	4.57		growth inhibition (GI) [16]: inactive; growth inhibition (GI) [17]: inactive; growth inhibition (GI) [18]: inactive; growth inhibition (GI) [19]: inactive
C=C(C)[C@@H]1CC[C@]2([C@H]3CO3)CC[C@]3(C)[C@H](CC[C@@H]4[C@@]5(C)CC[C@H](O)C(C)(C)[C@@H]5CC[C@]43C)[C@@H]12		4.63	4.70					4.61	4.69	4.74	4.77	4.61		4.54	4.61	growth inhibition (GI) [16]: inactive; growth inhibition (GI) [20]: inactive; growth inhibition (GI) [21]: inactive; growth inhibition (GI) [22]: inactive; growth inhibition (GI) [17]: inactive; growth inhibition (GI) [23]: inactive
CCOC(=O)CC(=O)C[C@H]1O[C@@H]2[C@@H]3[C@H]4CC[C@@H]5[C@@]6(C)CC[C@H](OC(C)=O)C(C)(C)[C@@H]6CC[C@@]5(C)[C@]4(C)CC[C@@]31CCC2(C)C	4.98	5.01	4.96	5.15	5.28	5.33	5.14	5.21	5.15	4.88	5.24	5.05	4.95	5.04	4.98	
C=C(C)[C@@H]1CC[C@]2([C@H](O)[C@H]3C=CC(=O)O3)CC[C@]3(C)[C@H](CC[C@@H]4[C@@]5(C)CC[C@H](OC(C)=O)C(C)(C)[C@@H]5CC[C@]43C)[C@@H]12	4.78	5.05	4.80	4.91	4.77	5.06	4.79	4.83	5.07	4.52	4.89	4.77	4.83	4.90	4.80	
C=C(C)[C@@H]1CC[C@]2([C@H](O)[C@H]3CCOC3=O)CC[C@]3(C)[C@H](CC[C@@H]4[C@@]5(C)CC[C@H](OC(C)=O)C(C)(C)[C@@H]5CC[C@]43C)[C@@H]12	4.75	4.93	4.77	4.76	4.68	4.91	4.76	5.08	4.97		4.79	4.65	4.73	4.93	4.76	growth inhibition (GI) [24]: inactive
C=C(C)[C@@H]1CC[C@]2([C@H](O)CC(=O)OCC)CC[C@]3(C)[C@H](CC[C@@H]4[C@@]5(C)CC[C@H](OC(C)=O)C(C)(C)[C@@H]5CC[C@]43C)[C@@H]12		4.73			4.55	4.68		4.78	4.89	4.66			4.63	4.56		growth inhibition (GI) [16]: inactive; growth inhibition (GI) [20]: inactive; growth inhibition (GI) [17]: inactive; growth inhibition (GI) [25]: inactive; growth inhibition (GI) [18]: inactive; growth inhibition (GI) [19]: inactive
C=C(C)[C@@H]1CC[C@]2([C@H](O)CC(=O)CC(=O)OCC)CC[C@]3(C)[C@H](CC[C@@H]4[C@@]5(C)CC[C@H](OC)C(C)(C)[C@@H]5CC[C@]43C)[C@@H]12	4.71	4.68	4.77	4.79	4.84	4.92	4.85	4.90	4.84	4.77	4.82	4.75	4.86	4.68	4.75	
C=C(C)[C@@H]1CC[C@]2([C@@H]3CO3)CC[C@]3(C)[C@H](CC[C@@H]4[C@@]5(C)CC[C@H](O)C(C)(C)[C@@H]5CC[C@]43C)[C@@H]12	4.57	4.70	4.73			4.55		4.69	4.70	4.81	4.79	4.65		4.63	4.65	growth inhibition (GI) [20]: inactive; growth inhibition (GI) [21]: inactive; growth inhibition (GI) [17]: inactive; growth inhibition (GI) [23]: inactive
